Assay results: ChEMBL document CHEMBL4689842, “EUbOPEN Chemogenomics Library wave 1” (2021)

Tested on: HEK-293T
Assay: Multiplex assay against HEK293T;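 on Population Tubulin-Different-Phenotype (%): share of the cells with healthy nuclei that show this phenotype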
Assay type: toxicity, cell-based
Details: human
Method in brief: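 Cells stained live at seeding with Hoechst33342, BioTracker Green Microtubule Cytoskeleton Dye, MitoTracker Red and Annexin V Alexa Fluor 680 were imaged on a CQ1 microscope at 37°C and 5% CO2 after compound addition. Their classification by CellPathfinder machine-learning gating ran from Hoechst high-intensity objects versus normal cells, to healthy, pyknosed or fragmented nuclei among normal cells, to mitotic or apoptotic among pyknosed cells. Tubulin, mitochondrial-mass and membrane-permeability phenotypes are per cents of healthy-nucleus cells.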

[1] = 12 h, 1 µM, compound concentration 1 uM, replicate 1
[2] = 12 h, 1 µM, compound concentration 1 uM, replicate 2
[3] = 12 h, 10 µM, compound concentration 10 uM, replicate 1
[4] = 12 h, 10 µM, compound concentration 10 uM, replicate 2
[5] = 24 h, 1 µM, compound concentration 1 uM, replicate 1
[6] = 24 h, 1 µM, compound concentration 1 uM, replicate 2
[7] = 24 h, 10 µM, compound concentration 10 uM, replicate 1
[8] = 24 h, 10 µM, compound concentration 10 uM, replicate 2
[9] = 48 h, 1 µM, compound concentration 1 uM, replicate 1
[10] = 48 h, 1 µM, compound concentration 1 uM, replicate 2
[11] = 48 h, 10 µM, compound concentration 10 uM, replicate 1
[12] = 48 h, 10 µM, compound concentration 10 uM, replicate 2

Compound: Cl.Cl.NC1(c2ccc(-c3nc4ccn5c(=O)[nH]nc5c4cc3-c3ccccc3)cc2)CCC1
- Population Apoptotic (%) [1]: 25%
- Population Fragmented Nuclei (%) [1]: 19%
- Population Healthy Nuclei (%) [1]: 63%
- Population Hoechst High Intensity Objects (%) [1]: 20%
- Population Membrane Permeable-Phenotype (%) [1]: 13%
- Population Mitochondria Different-Phenotype (%) [1]: 10%
- Population Mitotic Cells (%) [1]: 74%
- Population Normal (%) [1]: 79%
- Population Pyknosed Nuclei (%) [1]: 17%
- Population Tubulin-Different-Phenotype (%) [1]: 15%
- Total Cell Count [1]: 657
- Population Apoptotic (%) [2]: 11%
- Population Fragmented Nuclei (%) [2]: 8%
- Population Healthy Nuclei (%) [2]: 85%
- Population Hoechst High Intensity Objects (%) [2]: 5%
- Population Membrane Permeable-Phenotype (%) [2]: 6%
- Population Mitochondria Different-Phenotype (%) [2]: 20%
- Population Mitotic Cells (%) [2]: 88%
- Population Normal (%) [2]: 94%
- Population Pyknosed Nuclei (%) [2]: 6%
- Population Tubulin-Different-Phenotype (%) [2]: 34%
- Total Cell Count [2]: 1341
- Population Apoptotic (%) [3]: 31%
- Population Fragmented Nuclei (%) [3]: 27%
- Population Healthy Nuclei (%) [3]: 30%
- Population Hoechst High Intensity Objects (%) [3]: 56%
- Population Membrane Permeable-Phenotype (%) [3]: 18%
- Population Mitochondria Different-Phenotype (%) [3]: 27%
- Population Mitotic Cells (%) [3]: 68%
- Population Normal (%) [3]: 43%
- Population Pyknosed Nuclei (%) [3]: 42%
- Population Tubulin-Different-Phenotype (%) [3]: 43%
- Total Cell Count [3]: 496
- Population Apoptotic (%) [4]: 14%
- Population Fragmented Nuclei (%) [4]: 5%
- Population Healthy Nuclei (%) [4]: 71%
- Population Hoechst High Intensity Objects (%) [4]: 65%
- Population Membrane Permeable-Phenotype (%) [4]: 23%
- Population Mitochondria Different-Phenotype (%) [4]: 25%
- Population Mitotic Cells (%) [4]: 85%
- Population Normal (%) [4]: 34%
- Population Pyknosed Nuclei (%) [4]: 22%
- Population Tubulin-Different-Phenotype (%) [4]: 82%
- Total Cell Count [4]: 798
- Population Apoptotic (%) [5]: 23%
- Population Fragmented Nuclei (%) [5]: 20%
- Population Healthy Nuclei (%) [5]: 68%
- Population Hoechst High Intensity Objects (%) [5]: 17%
- Population Membrane Permeable-Phenotype (%) [5]: 18%
- Population Mitochondria Different-Phenotype (%) [5]: 8%
- Population Mitotic Cells (%) [5]: 76%
- Population Normal (%) [5]: 82%
- Population Pyknosed Nuclei (%) [5]: 10%
- Population Tubulin-Different-Phenotype (%) [5]: 38%
- Total Cell Count [5]: 645
- Population Apoptotic (%) [6]: 8%
- Population Fragmented Nuclei (%) [6]: 23%
- Population Healthy Nuclei (%) [6]: 73%
- Population Hoechst High Intensity Objects (%) [6]: 7%
- Population Membrane Permeable-Phenotype (%) [6]: 14%
- Population Mitochondria Different-Phenotype (%) [6]: 4%
- Population Mitotic Cells (%) [6]: 91%
- Population Normal (%) [6]: 92%
- Population Pyknosed Nuclei (%) [6]: 3%
- Population Tubulin-Different-Phenotype (%) [6]: 46%
- Total Cell Count [6]: 2029
- Population Apoptotic (%) [7]: 41%
- Population Fragmented Nuclei (%) [7]: 40%
- Population Healthy Nuclei (%) [7]: 21%
- Population Hoechst High Intensity Objects (%) [7]: 63%
- Population Membrane Permeable-Phenotype (%) [7]: 23%
- Population Mitochondria Different-Phenotype (%) [7]: 38%
- Population Mitotic Cells (%) [7]: 58%
- Population Normal (%) [7]: 36%
- Population Pyknosed Nuclei (%) [7]: 38%
- Population Tubulin-Different-Phenotype (%) [7]: 41%
- Total Cell Count [7]: 436
- Population Apoptotic (%) [8]: 12%
- Population Fragmented Nuclei (%) [8]: 7%
- Population Healthy Nuclei (%) [8]: 53%
- Population Hoechst High Intensity Objects (%) [8]: 69%
- Population Membrane Permeable-Phenotype (%) [8]: 29%
- Population Mitochondria Different-Phenotype (%) [8]: 20%
- Population Mitotic Cells (%) [8]: 88%
- Population Normal (%) [8]: 30%
- Population Pyknosed Nuclei (%) [8]: 39%
- Population Tubulin-Different-Phenotype (%) [8]: 92%
- Total Cell Count [8]: 837

Compound: Nc1nc2c(c(N3CCNCC3)n1)CCC1=C2[C@@H]2CCCC[C@@H]2O1
- Population Apoptotic (%) [1]: 34%
- Population Fragmented Nuclei (%) [1]: 7%
- Population Hoechst High Intensity Objects (%) [1]: 10%
- Population Membrane Permeable-Phenotype (%) [1]: 3%
- Population Mitochondria Different-Phenotype (%) [1]: 82%
- Population Mitotic Cells (%) [1]: 65%
- Population Normal (%) [1]: 89%
- Population Pyknosed Nuclei (%) [1]: 50%
- Population Tubulin-Different-Phenotype (%) [1]: 48%
- Total Cell Count [1]: 236
- Population Apoptotic (%) [2]: 21%
- Population Fragmented Nuclei (%) [2]: 4%
- Population Healthy Nuclei (%) [2]: 41%
- Population Hoechst High Intensity Objects (%) [2]: 4%
- Population Membrane Permeable-Phenotype (%) [2]: 6%
- Population Mitochondria Different-Phenotype (%) [2]: 33%
- Population Mitotic Cells (%) [2]: 78%
- Population Normal (%) [2]: 95%
- Population Pyknosed Nuclei (%) [2]: 53%
- Population Tubulin-Different-Phenotype (%) [2]: 25%
- Total Cell Count [2]: 217
- Population Apoptotic (%) [3]: 76%
- Population Fragmented Nuclei (%) [3]: 7%
- Population Healthy Nuclei (%) [3]: 33%
- Population Hoechst High Intensity Objects (%) [3]: 15%
- Population Membrane Permeable-Phenotype (%) [3]: 4%
- Population Mitochondria Different-Phenotype (%) [3]: 97%
- Population Mitotic Cells (%) [3]: 23%
- Population Normal (%) [3]: 84%
- Population Pyknosed Nuclei (%) [3]: 59%
- Population Tubulin-Different-Phenotype (%) [3]: 98%
- Total Cell Count [3]: 238
- Population Apoptotic (%) [4]: 58%
- Population Fragmented Nuclei (%) [4]: 5%
- Population Healthy Nuclei (%) [4]: 32%
- Population Hoechst High Intensity Objects (%) [4]: 7%
- Population Membrane Permeable-Phenotype (%) [4]: 1%
- Population Mitochondria Different-Phenotype (%) [4]: 88%
- Population Mitotic Cells (%) [4]: 41%
- Population Normal (%) [4]: 92%
- Population Pyknosed Nuclei (%) [4]: 61%
- Population Tubulin-Different-Phenotype (%) [4]: 95%
- Total Cell Count [4]: 200
- Population Apoptotic (%) [5]: 49%
- Population Fragmented Nuclei (%) [5]: 12%
- Population Healthy Nuclei (%) [5]: 59%
- Population Hoechst High Intensity Objects (%) [5]: 10%
- Population Membrane Permeable-Phenotype (%) [5]: 1%
- Population Mitochondria Different-Phenotype (%) [5]: 70%
- Population Mitotic Cells (%) [5]: 50%
- Population Normal (%) [5]: 89%
- Population Pyknosed Nuclei (%) [5]: 28%
- Population Tubulin-Different-Phenotype (%) [5]: 47%
- Total Cell Count [5]: 298
- Population Apoptotic (%) [6]: 18%
- Population Fragmented Nuclei (%) [6]: 8%
- Population Hoechst High Intensity Objects (%) [6]: 3%
- Population Membrane Permeable-Phenotype (%) [6]: 2%
- Population Mitochondria Different-Phenotype (%) [6]: 29%
- Population Mitotic Cells (%) [6]: 81%
- Population Normal (%) [6]: 96%
- Population Pyknosed Nuclei (%) [6]: 32%
- Population Tubulin-Different-Phenotype (%) [6]: 29%
- Total Cell Count [6]: 264
- Population Apoptotic (%) [7]: 80%
- Population Fragmented Nuclei (%) [7]: 8%
- Population Healthy Nuclei (%) [7]: 40%
- Population Hoechst High Intensity Objects (%) [7]: 27%
- Population Membrane Permeable-Phenotype (%) [7]: 0%
- Population Mitotic Cells (%) [7]: 19%
- Population Normal (%) [7]: 72%
- Population Pyknosed Nuclei (%) [7]: 51%
- Population Tubulin-Different-Phenotype (%) [7]: 95%
- Total Cell Count [7]: 241
- Population Apoptotic (%) [8]: 81%
- Population Fragmented Nuclei (%) [8]: 3%
- Population Healthy Nuclei (%) [8]: 42%
- Population Hoechst High Intensity Objects (%) [8]: 16%
- Population Membrane Permeable-Phenotype (%) [8]: 2%
- Population Mitochondria Different-Phenotype (%) [8]: 100%
- Population Mitotic Cells (%) [8]: 18%
- Population Normal (%) [8]: 83%
- Population Pyknosed Nuclei (%) [8]: 54%
- Population Tubulin-Different-Phenotype (%) [8]: 100%
- Total Cell Count [8]: 190
- Population Apoptotic (%) [9]: 36%
- Population Healthy Nuclei (%) [9]: 79%
- Population Hoechst High Intensity Objects (%) [9]: 7%
- Population Membrane Permeable-Phenotype (%) [9]: 1%
- Population Mitochondria Different-Phenotype (%) [9]: 25%
- Population Mitotic Cells (%) [9]: 63%
- Population Normal (%) [9]: 92%
- Population Pyknosed Nuclei (%) [9]: 11%
- Population Tubulin-Different-Phenotype (%) [9]: 26%
- Total Cell Count [9]: 532
- Population Apoptotic (%) [10]: 12%
- Population Fragmented Nuclei (%) [10]: 8%
- Population Healthy Nuclei (%) [10]: 76%
- Population Hoechst High Intensity Objects (%) [10]: 4%
- Population Membrane Permeable-Phenotype (%) [10]: 9%
- Population Mitochondria Different-Phenotype (%) [10]: 12%
- Population Mitotic Cells (%) [10]: 87%
- Population Normal (%) [10]: 95%
- Population Pyknosed Nuclei (%) [10]: 14%
- Population Tubulin-Different-Phenotype (%) [10]: 35%
- Total Cell Count [10]: 420
- Population Apoptotic (%) [11]: 66%
- Population Fragmented Nuclei (%) [11]: 12%
- Population Healthy Nuclei (%) [11]: 48%
- Population Hoechst High Intensity Objects (%) [11]: 45%
- Population Membrane Permeable-Phenotype (%) [11]: 1%
- Population Mitochondria Different-Phenotype (%) [11]: 93%
- Population Mitotic Cells (%) [11]: 33%
- Population Normal (%) [11]: 54%
- Population Pyknosed Nuclei (%) [11]: 39%
- Population Tubulin-Different-Phenotype (%) [11]: 96%
- Total Cell Count [11]: 288
- Population Apoptotic (%) [12]: 74%
- Population Fragmented Nuclei (%) [12]: 7%
- Population Healthy Nuclei (%) [12]: 54%
- Population Hoechst High Intensity Objects (%) [12]: 37%
- Population Membrane Permeable-Phenotype (%) [12]: 2%
- Population Mitochondria Different-Phenotype (%) [12]: 90%
- Population Mitotic Cells (%) [12]: 25%
- Population Normal (%) [12]: 62%
- Population Pyknosed Nuclei (%) [12]: 37%
- Population Tubulin-Different-Phenotype (%) [12]: 91%
- Total Cell Count [12]: 217
